Test results taken from ChEMBL document CHEMBL1147721, “Identification of new diamine scaffolds with activity against Mycobacterium tuberculosis” (J Med Chem, 2006).
In brackets after ≈: the same amount, converted by molar mass. Activity calls are given as the source filed them. The rule behind the calls is not given here.

Legend:
[1] = tested on: HepG2; test: Cytotoxicity against human HepG2 cell line by MTS assay; assay type: functional, cell-based
[2] = tested on: HepG2; test: Selectivity index, IC50 for human HepG2 cell line/MIC for Mycobacterium tuberculosis; assay type: functional
How it was run: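 SI = IC50/MIC: HepG2 IC50 from the MTS assay divided by the M. tuberculosis MIC from broth microdilution.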

[3] = tested on: Mycobacterium tuberculosis; test: Antimycobacterial activity against recombinant Mycobacterium tuberculosis containing Rv0341 promoter by luciferase assay; assay type: functional; design: concentration or dose not given beside the values
How it was run: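 Recombinant M. tuberculosis carrying the Rv0341 promoter fused to firefly luciferase was treated and luminescence read. Activity is given as percent of EMB activity (EMB = 100%). In screening, luminescence above 1.5-fold the untreated background counted as active.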

[4] = tested on: Mycobacterium tuberculosis; test: Antimycobacterial activity against Mycobacterium tuberculosis by broth microdilution assay; assay type: functional
How it was run: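 MIC by broth microdilution against M. tuberculosis. Library mixtures were screened unpurified, and active wells were deconvoluted and re-tested as individual compounds. Purified compounds (≥95%) were tested from 10 mM methanol stocks. INH, rifampicin and EMB were controls.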

[5] = tested on: Mycobacterium tuberculosis; test: Reduction in CFU in C57BL/6 mouse infected with 10^5 CFU of Mycobacterium tuberculosis H37Rv at 10 mg/kg after 20 days; assay type: functional
How it was run: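 Low-dose chronic TB mouse model with M. tuberculosis H37Rv. Treatment began 20 days after infection: 10 mg/kg daily by oral gavage, 5 days/week for four weeks. INH 25 mg/kg was the positive control. Organ CFU were compared with infected untreated mice.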

[6] = tested on: Mus musculus; test: Reduction in body weight of C3H mouse infected with 10^6 CFU of Mycobacterium tuberculosis H37Rv at 10 mg/kg, po after 20 days; assay type: functional; design: scale not given: the % may be the effect or the level left
How it was run: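 Rapid-progression model: C3H mice infected iv with 10^6 CFU M. tuberculosis H37Rv. Oral gavage at 10 mg/kg daily (dose not optimised) started day 7 and ran 10 days. Body weight was monitored from day 0, 6 mice per group. Controls were uninfected, infected untreated, and INH 25 mg/kg.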

Structure (SMILES)	IC50 [1]	Selectivity index [2]	Activity [3]	MIC [4]	Log10 cfu [5]	Activity [6]
C=C(C)[C@@H]1CC=C(CN2CCN(Cc3ccccc3)CC2)CC1	60 µM	19	inactive	3.13 µM (≈ 0.972 µg/mL)	–	–
CC1(C)C2CC=C(CN3CCN(Cc4ccccc4)CC3)C1C2 (stereo not drawn)	64 µM	10	inactive	6.25 µM (≈ 1.94 µg/mL)	–	–
Fc1ccccc1N1CCN(C2CCC3CCCCC3C2)CC1 (stereo not drawn)	70 µM	6	145%	12.5 µM (≈ 3.96 µg/mL)	–	–
C1CN(C2C3CC4CC(C3)CC2C4)CCN(C2C3CC4CC(C3)CC2C4)C1 (stereo not drawn)	–	84.6	126%	1.56 µM (≈ 0.575 µg/mL)	0.7	12%
Clc1ccc(C(c2ccccc2)N2CCN(C3CCC4CCCCC4C3)CC2)cc1 (stereo not drawn)	47 µM	8	inactive	6.25 µM (≈ 2.64 µg/mL)	–	–
C1CCC2CC(N3CCCN(C4CCC5CCCCC5C4)CC3)CCC2C1 (mixture of isomers)	54 µM	35	127%	1.56 µM	–	–
COc1ccccc1CN1CCCN(Cc2ccccc2OC)CC1	–	17	138%	6.25 µM (≈ 2.13 µg/mL)	–	–
CC1(C)C2CC=C(CN3CCCN(CC4=CCC5CC4C5(C)C)CC3)C1C2	–	35	113%	3.13 µM (≈ 1.15 µg/mL)	–	–
C1CCCC(N2CCCN(C3CCCCCCC3)CC2)CCC1	74 µM	47	81%	1.56 µM (≈ 0.5 µg/mL)	–	–
C=C(C)[C@@H]1CC=C(CN2CCCN(CC3=CC[C@@H](C(=C)C)CC3)CC2)CC1	81 µM	13	inactive	6.25 µM (≈ 2.3 µg/mL)	–	–
c1ccc(COc2ccc(CN3CCN(Cc4ccccc4)CC3)cc2)cc1	54 µM	9	inactive	6.25 µM (≈ 2.33 µg/mL)	1	12%
COc1ccccc1CN1CCN(C(c2ccccc2)c2ccc(Cl)cc2)CC1 (stereo not drawn)	65 µM	10	inactive	6.25 µM (≈ 2.54 µg/mL)	–	–
NNC(=O)c1ccncc1 [ISONIAZID]	–	–	–	–	3.5	–
c1ccc(COc2ccc(CN3CCCN(Cc4ccc(OCc5ccccc5)cc4)CC3)cc2)cc1	56 µM	18	inactive	3.13 µM (≈ 1.54 µg/mL)	–	–
CCOc1ccccc1CN1CCCN(Cc2ccccc2OCC)CC1	71 µM	46	70%	1.56 µM (≈ 0.575 µg/mL)	–	21%
Fc1ccc(N2CCN(C3CCC4CCCCC4C3)CC2)cc1 (stereo not drawn)	86 µM	7	157%	12.5 µM (≈ 3.96 µg/mL)	–	–
